Reference: publication PMC3949138 (Journal of veterinary pharmacology and therapeutics, 2013)
Values joined by “and” are separate entries in the source; they are usually repeats but may differ in a detail not shown here. Equal entries are not always repeated. Where two headings read alike, the source gives them in different places.

Columns and labels:
[1] = Serum pharmacokinetics of SAHA in cats after IV and PO administration; type: in vivo
Procedure, shortened: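 Six adult SPF cats (3 female, 3 male, 10–18 months) in a randomized crossover with 1-week washout: 2 mg/kg IV (20 mg/mL in DMSO) or 250 mg/m2 PO in gelatin capsules. Serum without anticoagulant at set times up to 1440 min, stored at −70 °C. d5-SAHA internal standard at 1000 ng/mL final; acetonitrile extraction; C18 UPLC, positive-ion ESI MS/MS; LOQ 2.26 ng/mL; non-compartmental parameters.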

cats = assay: Tolerability monitoring in cats; type: in vivo
Procedure, shortened: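 Six cats dosed in the crossover (2 mg/kg IV in DMSO; 250 mg/m2 PO capsules) had physical examinations. CBC (14 parameters) and serum biochemistry (16 values) were taken 1 week before, 24 h after and 1 week after each dose. Daily food intake was recorded for 1 week before and after each dosage; days compared by […].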

[2] = test system: acetylated histone (H3K9,14); type: in vivo, cats
[3] = ref Sandhu et al., 2007, cited from earlier work
[4] = ref Kelly et al., 2005, cited from earlier work
dogs = conditions: dog, in vivo; cited from earlier work
[5] = cats n=6, 250 mg/m2 PO, mean ± SD
[6] = after IV administration of the SAHA/DMSO mixture

O=C(CCCCCCC(=O)Nc1ccccc1)NO [SAHA, Suberoylanilidehydroxamic acid]
Cmax ([1]; both, cat, serum, po, 250 mg/m2): ~160 nM | AUC ([1]; both, serum, iv, 2 mg/kg): 150 ± 40 ng·h/mL | AUC(0-inf) ([1]; both, serum, iv, 2 mg/kg): 150 ± 50 ng·h/mL | clearance ([1]; both, serum, iv, 2 mg/kg): 233 mL/min/kg | half-life ([1]; both, serum, iv, 2 mg/kg): 9 min | half-life ([1]; both, serum, po, 2 mg/kg): 120 ± 60 min | AUC ([1]; both, serum, po, 250 mg/m2): 0.266 µM·h and 70 ng·h/mL | AUC(0-inf) ([1]; both, serum, po, 250 mg/m2): 80 ± 20 ng·h/mL | Cmax ([1]; both, serum, po, 250 mg/m2): 160 nM | bioavailability ([1]; both, serum, po, 250 mg/m2): 8 ± 4% | Cmax ([1]; cat, serum, po, 60 mg/kg): 50.1 ng/mL | T1/2λz (elimination half-life) ([1]; cats n=6, 2 mg/kg IV in DMSO, serum, mean ± SD): 9 ± 1.8 min | Percent Extrapolated (of AUC) ([1]; cats n=6, 2 mg/kg IV, mean ± SD): 0.6 ± 0.2% | Cmaxobs (observed maximum serum concentration) [1, 5]: 41.7 ng/mL and 40 ± 10 ng/mL | Percent Extrapolated (of AUC) [1, 5]: 17 ± 7% | Tmaxobs (time to observed maximal serum concentration) [1, 5]: 36 ± 18 min | overall tolerability (cats; 2 mg/kg IV and 250 mg/m2 PO, domestic cats): well tolerated | change in daily food intake following drug administration (cats; 1 week before and 1 week after each dosage (IV and PO)): No significant change | duration of moderate bleeding from venipuncture sites (cats; [6]): up to 5 minutes | moderate bleeding from venipuncture sites (cats affected) (cats; [6]): 2/6 | open-mouth breathing (cats affected) (cats; immediately following 2 mg/kg IV injection in DMSO): 2/6 | acetylated histone protein in blood leukocytes (acetyl H3/total H3) ([2]; 4 cats, 2 mg/kg IV and 250 mg/m2 PO): An increase in acetylated histone protein was detected | time for acetylated histone protein to return to baseline ([2]; 4 cats, after IV and PO administration): approximately 2 hours | histone acetylation in peripheral blood mononuclear cells ([2]; single cat #11-245, 60 mg/kg PO, 0, 60, 120, 1440 min): demonstrated a pharmacodynamic effect which roughly correlated with pharmacokinetics | oral bioavailability ([3]; dog): 1.8% | terminal elimination half-life ([3]; dogs, 2 mg/kg IV): 12 min | AUC0-τ ([3]; dogs, 20 mg/kg oral): 0.42 µM·h | Cmax ([3]; read-out: average Cmax, dogs, 20 mg/kg oral): 260 nM | half-life following IV administration ([4]; humans, IV, 2003, Kelly et al.): 21 to 58 min | bioavailability ([4]; patients with advanced cancer, estimated): 43% | no observed adverse effects level (NOAEL) (dogs): 60 mg/kg
